Data reported in paper PMC4136667 (Journal of Medicinal Chemistry, 2014).

Target: human ΔF508–CFTR (Homo sapiens, UniProt P13569, DEL508-508)
Assay: ΔF508–CFTR corrector activity assay
Type: cell-based
Conditions: for Vmax higher than benchmark bithiazole corr4a: difference to corr4a (475 μM/s); for Increase of Vmax compared to benchmark bithiazole corr4a: relative to corr4a; for Corrector activity (in words): ΔF508–CFTR FRT cells
Summary of the method: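 FRT cells stably coexpressing human ΔF508–CFTR and YFP-H148Q/I152L were grown 24 h at 37 °C, then exposed 16–20 h to test compound at various concentrations, with DMSO vehicle and a bithiazole positive control. Cells were PBS-washed and given forskolin (20 μM) plus genistein (50 μM) for 20 min. Fluorescence (ex 500, em 535 nm) was recorded 2 s before and 12 s after adding iodide-for-chloride PBS. Initial rate came from an exponential fit, normalized to initial fluorescence. Vmax came from Hill fitting of concentration–activity data.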

| Vmax higher than benchmark bithiazole corr4a [µM/s] | Increase of Vmax compared to benchmark bithiazole corr4a [fold] | Corrector activity (in words) | Compound |
| --- | --- | --- | --- |
| 200 | 1.5 | – | COC(=O)CCC(=O)Nc1nc2c(s1)-c1nc(Nc3cc(Cl)ccc3OC)sc1CCC2 [9e, Methyl 4-((8-((5-chloro-2-methoxyphenyl)amino)-5,6-dihydro-4H-cyclohepta[1,2-d:3,4-d′]bis(thiazole)-2-yl)amino)-4-oxobutanoate] |
| – | – | modest correctors | COc1ccc(Cl)cc1Nc1nc2c(s1)CCCc1nc(N)sc1-2 [7a, N8-(5-Chloro-2-methoxyphenyl)-5,6-dihydro-4H-cyclohepta[1,2-d:3,4-d′]bis(thiazole)-2,8-diamine] |
| – | – | modest correctors | COc1ccc(Cl)cc1Nc1nc2c(s1)CCCCc1nc(N)sc1-2 [8a, N9-(5-Chloro-2-methoxyphenyl)-4,5,6,7-tetrahydrocycloocta[1,2-d:3,4-d′]bis(thiazole)-2,9-diamine] |
| 200 | 1.5 | – | COc1ccc(Cl)cc1Nc1nc2c(s1)CCCCc1nc(NC(=O)C(C)C)sc1-2 [10c, N-(9-((5-Chloro-2-methoxyphenyl)amino)-4,5,6,7-tetrahydrocycloocta [1,2-d:3,4-d′]bis(thiazole)-2-yl)isobutyramide] |
